Experimental findings from ChEMBL document CHEMBL1146240 (J Med Chem, 2007) are described below.

The subject of data set [1] is MC-38 (Mus musculus). In words: Induction of hemorrhagic necrosis in colon 38 tumor bearing C57B1/6 mouse at 200 mg/kg, ip after 24 hrs relative to control. The note with it: route intraperitoneal.
The subject of data set [2] is HECPP. As to the kind of experiment: Activation of NF-kappaB in HECPP cells at 1000 ug/mL. Type of data set: functional, cell-based. The conditions noted are these: Mus musculus. The essentials: (§1)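 HECPP murine endothelial cells (2.5 × 10⁷) exposed to compound for 2 h. Nuclear extracts prepared, and 5 µg nuclear protein incubated with poly(dI/dC) on ice for 10 min. A ³²P-labeled κ-enhancer NF-κB consensus oligonucleotide was then added. Complexes were resolved on a 4% polyacrylamide gel in 0.25× TBE at 150 V for 2 h, then read by autoradiography (EMSA).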

Data set [3] in a line: Cytotoxicity against HECPP cells assessed as reduction of cell viability at 600 ug/mL after 24 hrs by MTT assay. It counts as cell-based. The conditions noted are these: mouse. In outline: (§2)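 HECPP murine endothelial cells in M199 with 10% FCS, 37 °C, 5% CO₂. Seeded at 10⁵ cells/well, incubated overnight, then exposed to compound for 24 h. MTT added for 2 h and formazan dissolved in 0.04 N HCl/isopropanol. Absorbance read at 550 nm with 630 nm reference, expressed as percent of metabolically active cells.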

In data set [4] the test system is Splenocyte. In words: Induction of TNF secretion in mouse splenocytes at 100 ug/mL after 4 hrs. It counts as functional. In outline: (§3)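 Primary male mouse splenocytes, RBC-lysed, plated at 3 × 10⁶ cells/well in Alpha-MEM with 10% FCS. Treated with compound for 4 h at 37 °C. Supernatant TNF measured by ELISA, each sample in duplicate, with triplicate wells per condition. Mean ± SEM reported.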

The test system of data set [5] is HECPP. In words: Activation of NF-kappaB in HECPP cells at 300 ug/mL. It counts as functional, cell-based. The conditions noted are these: Mus musculus. The essentials:
as §1

Data set [6] has as its system Splenocyte. In words: Induction of TNF secretion in mouse splenocytes at 10 ug/mL after 4 hrs. It counts as functional. In outline: as §3
The test system of data set [7] is MC-38 (Mus musculus). As to the kind of experiment: Induction of hemorrhagic necrosis in colon 38 tumor bearing C57B1/6 mouse at 25 mg/kg, ip after 24 hrs relative to control. The note with it: route intraperitoneal.
Data set [8] deals with HECPP. In words: Activation of NF-kappaB in HECPP cells at 10 ug/mL. It counts as functional, cell-based. The conditions noted are these: Mus musculus. The essentials: as §1
The subject of data set [9] is HECPP. As to the kind of experiment: Activation of NF-kappaB in HECPP cells at 30 ug/mL. It counts as functional, cell-based. The note with it: Mus musculus. In outline: as §1
The subject of data set [10] is Splenocyte. As to the kind of experiment: Induction of TNF secretion in mouse splenocytes at 30 ug/mL after 4 hrs. Type of data set: functional. In outline:
as §3

Data set [11] relates to MC-38 (Mus musculus). As to the kind of experiment: Induction of hemorrhagic necrosis in colon 38 tumor bearing C57B1/6 mouse at 190 mg/kg, ip after 24 hrs relative to control. The note with it: route intraperitoneal.
The nature of data set [12]: Induction of TNF production in murine splenocytes at 100 ug/mL.
Data set [13] in a line: Cytotoxicity against HECPP cells assessed as reduction of cell viability at 300 ug/mL after 24 hrs by MTT assay. It counts as cell-based. The conditions noted are these: mouse. In outline: as §2

Calls of active or inactive are those of the source. The rule behind the calls is not given here. Bounds are passed on as bounds.

For the compound `[N-]=[N+]=Nc1cccc2c(=O)c3cccc(CC(=O)O)c3oc12`, the Activity in the data set with MC-38 (Mus musculus) [1] was >95%; in data set [3], 50%; with Splenocyte [4] it was 110 pg/mL. Further, the outcome with HECPP [2] and in the data set on HECPP [5] was Active.
In the case of `Cc1ccc2c(=O)c3cccc(CC(=O)O)c3oc2c1C` [VADIMEZAN], the Activity in the data set with Splenocyte [6] was 180 pg/mL; in the data set with MC-38 (Mus musculus) [7] it was >95%. Also, the result with HECPP [8] was Active.
In the case of `Cc1ccc2c(=O)c3cccc(CC(=O)O)c3oc2c1N=[N+]=[N-]`, in the data set on HECPP [9], the result was Active. The Activity in the data set on Splenocyte [10] was <50 pg/mL; with MC-38 (Mus musculus) [11] it was >95%; in [13], 50%. In addition, the TNF production in data set [12] is <50 pg/mL.
